Results reported in ChEMBL document CHEMBL1121733, “Synthesis and evaluation of ureido- and vinylureidopenicillins as inhibitors of intraruminal lactic acid production” (J Med Chem, 1981).
In brackets after ≈: the same amount, converted by molar mass.

How the values were obtained:
[1] = Lipophilicity estimated on reversed phase TLC; assay type: physicochemical; conditions: silicone oil-coated silica gel plates, 30% MeOH in pH 7.0 buffer
Summary of the method: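 Reversed-phase TLC on silica gel G plates dipped in 20 vol % silicone oil in hexane and dried. Mobile phase 30 vol % MeOH in pH 7.0 buffer. ΔR_M measured against a reference compound run on every plate, averaged over 2–6 plates.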

Escherichia coli = assay: In vitro Minimum inhibitory concentration against Escherichia coli ATCC 25922; assay type: functional
Summary of the method: (§1)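 Twofold broth microdilution from 200 to 0.0008 µg/mL in brain–heart infusion broth with 0.066 g/L tetrazolium chloride. Inoculum was 1 µL of a 1:10 dilution of an 18 h, 37 °C culture. Plates incubated 16 h at 37 °C, with growth read as red precipitate. Triplicate trays per compound per organism.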

Staphylococcus aureus [2] = assay: (§2) In vitro Minimum inhibitory concentration against Staphylococcus penicillin G resistant); assay type: functional, staphylococcus pureus
Summary of the method: (§3)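 Broth microdilution in brain–heart infusion broth with 0.066 g/L tetrazolium chloride. Serial twofold dilutions from 200 to 0.0008 µg/mL. Inoculum: 1 µL of a 1:10 dilution of an 18 h, 37 °C culture. Incubated 16 h at 37 °C; growth read as red precipitate. MIC taken from triplicate trays per compound per organism.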

Staphylococcus aureus [3] = assay: In vitro Minimum inhibitory concentration against Staphylococcus aureus ATCC 6538P (penicillin G sensitive); assay type: functional; summary of the method: as §1
Streptococcus pyogenes = assay: In vitro Minimum inhibitory concentration against Streptococcus pyogenes ATCC 8668; assay type: functional; summary of the method: as §1
Enterococcus faecium = assay: In vitro Minimum inhibitory concentration against Streptococcus faecium ATCC 8043-2; assay type: functional; summary of the method: as §1
[4] = Effective inhibition concentration for reduction of lactic acid production to less than 10% of control; assay type: functional
Summary of the method: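 Bovine rumen fluid from a fistulated animal, strained through cheesecloth, mixed 1:1 with CO2-saturated buffer (glucose 27 g/L, trypticase 1.50 g/L, Na2HPO4 4.26 g/L). Compounds retested from 0.5 mg/mL stock serially diluted to 0.004 mg/mL, duplicate tubes, 5.5 h at 39 °C. Stopped with 25% metaphosphoric acid, centrifuged, l(+)-lactate measured enzymatically. Value is the minimum concentration giving lactate below 10% of no-compound control.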

[5] = Effective inhibition concentration for reduction of propionic acid production to less than 95% of control; assay type: functional
Summary of the method: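 Rumen fluid from a fistulated bovine, strained and mixed 1:1 with CO2-saturated buffer with moderate substrate at normal intraruminal pH (volatile fatty acid model). Retest dilutions from 0.5 mg/mL stock down to 0.004 mg/mL, triplicate tubes, 9 h. Stopped with 25% metaphosphoric acid, centrifuged, propionate measured by GC-FID. Value is the minimum concentration giving propionate below 95% of control.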

[6] = Percent inhibition of lactic acid production by the compound at 0.5 p.p.m.; assay type: functional; parameters: scale not given: the % may be the effect or the level left
Summary of the method: (§4)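 Screen at 50, 5 and 0.5 µg/mL of incubation contents in strained bovine rumen fluid mixed 1:1 with CO2-saturated glucose/trypticase buffer, 5.5 h at 39 °C. Stopped with metaphosphoric acid, l(+)-lactate measured enzymatically. Expressed as lactate production as % of control incubations without compound.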

[7] = Percent inhibition of lactic acid production by the compound at 50 p.p.m.; assay type: functional; parameters: scale not given: the % may be the effect or the level left; summary of the method: as §4
[8] = Percent inhibition of lactic acid production by the compound at 5 p.p.m.; assay type: functional; parameters: scale not given: the % may be the effect or the level left; summary of the method: as §4
Staphylococcus aureus [9] = assay: as §2; assay type: functional; summary of the method: as §3

| SMILES | Delta RM [1] | MIC (Escherichia coli) [µg/mL] | MIC (Staphylococcus aureus [2]) [µg/mL] | MIC (Staphylococcus aureus [3]) [µg/mL] | MIC (Streptococcus pyogenes) [µg/mL] | MIC (Enterococcus faecium) [µg/mL] | Concentration [4] [µg/mL] | Dose [5] [µg/mL] | Control [6] [%] | Control [7] [%] | Control [8] [%] | MIC (Staphylococcus aureus [9]) [µg/mL] |
| --- | --- | --- | --- | --- | --- | --- | --- | --- | --- | --- | --- | --- |
| CC1(C)SC2C(NC(=O)N/C=C/C3CCCCC3)C(=O)N2[C@H]1C(=O)[O-].[Na+] (some centres not stated) | 0.77 | > 200 | 50 | 0.4 | 0.2 | 50 | 0.31 | 2.5 | 0 | 2 | 2 |  |
| CC1(C)SC2C(NC(=O)N/C=C/c3ccc(Cl)cc3)C(=O)N2[C@H]1C(=O)[O-].[Na+] (some centres not stated) | 0.58 | > 200 | 50 | 6.25 | 3.12 | > 200 | 1.25 | > 10 | 0 | 10 | 2 |  |
| CC1(C)SC2C(NC(=O)NCCc3ccccc3)C(=O)N2[C@H]1C(=O)[O-].[Na+] (some centres not stated) | -0.6 | 100 |  | 0.1 | 0.1 | 3.12 | 0.31 | 5 | 4 | 9 | 6 | 50 |
| CC(C)(C)c1ccc(/C=C/NC(=O)NC2C(=O)N3C2SC(C)(C)[C@@H]3C(=O)O)cc1.CCN(CC)CC (some centres not stated) | 1.31 |  |  |  |  |  |  |  |  |  |  |  |
| CC1(C)SC2C(NC(=O)N/C=C/c3ccc4c(c3)OCO4)C(=O)N2[C@H]1C(=O)[O-].[Na+] (some centres not stated) | -0.06 | 100 | 50 | 6.25 | 1.6 | 200 | 0.16 | > 10 | 0 | 4 | 0 |  |
| CCOC(=O)c1ccc(NC(=O)NC2C(=O)N3C2SC(C)(C)[C@@H]3C(=O)O)cc1 (some centres not stated) |  |  |  |  |  |  |  |  | 101 | 3 | 95 |  |
| CC1(C)SC2C(NC(=O)N/C=C/c3ccc4ccccc4c3)C(=O)N2[C@H]1C(=O)[O-].[Na+] (some centres not stated) | 1.05 | > 200 | 100 | 3.12 | 3.12 | 200 | 0.31 | > 10 | 1 | 8 | 2 |  |
| CC(C)(C)c1ccc(/C=C/NC(=O)NC2C(=O)N3C2SC(C)(C)[C@@H]3C(=O)[O-])cc1.[Na+] (some centres not stated) | 1.31 | > 200 | 100 | 3.12 | 1.6 | > 200 |  |  |  |  |  |  |
| CC(C)(C)c1ccc(/C=C/NC(=O)NC2C(=O)N3C2SC(C)(C)[C@@H]3C(=O)O)cc1 (some centres not stated) |  |  |  |  |  |  | 0.16 | > 10 | 0 | 0 | 0 |  |
| CC1(C)SC2C(NC(=O)NCc3ccc4ccccc4c3)C(=O)N2[C@H]1C(=O)[O-].[Na+] (some centres not stated) | 0 | > 200 |  | 0.05 | 0.05 | 3.12 | 0.08 | 5 | 4 | 9 | 4 | 50 |
| CC1(C)S[C@@H]2[C@H](NC(=O)Cc3ccccc3)C(=O)N2[C@H]1C(=O)O [PENICILLIN G] |  | 25 (≈ 74.8 µM) | 50 (≈ 150 µM) | 0.05 (≈ 0.15 µM) | 0.01 (≈ 0.0299 µM) | 0.4 (≈ 1.2 µM) |  |  |  |  |  |  |
| CC1(C)SC2C(NC(=O)NCCc3ccc4ccccc4c3)C(=O)N2[C@H]1C(=O)[O-].[Na+] (some centres not stated) | 0.89 | > 200 | 25 | 0.1 | 0.05 | 6.25 | 0.31 | > 10 | 2 | 9 | 7 |  |

More lines, main results first:

| Delta RM [1] | SMILES | MIC (Escherichia coli) [µg/mL] | MIC (Staphylococcus aureus [2]) [µg/mL] | MIC (Staphylococcus aureus [3]) [µg/mL] | MIC (Streptococcus pyogenes) [µg/mL] | MIC (Enterococcus faecium) [µg/mL] | Concentration [4] [µg/mL] | Dose [5] [µg/mL] | Control [6] [%] | Control [7] [%] | Control [8] [%] | MIC (Staphylococcus aureus [9]) [µg/mL] |
| --- | --- | --- | --- | --- | --- | --- | --- | --- | --- | --- | --- | --- |
| -0.45 | COc1cc(/C=C/NC(=O)NC2C(=O)N3C2SC(C)(C)[C@@H]3C(=O)[O-])cc(OC)c1OC.[Na+] (some centres not stated) |  |  |  |  |  |  |  | 105 | 8 | 2 |  |
| -2 | CC(C)NC(=O)NC1C(=O)N2C1SC(C)(C)[C@@H]2C(=O)[O-].[Na+] (some centres not stated) |  |  |  |  |  |  |  | 108 | 7 | 119 |  |
| 0.43 | CCOc1ccc(/C=C/NC(=O)NC2C(=O)N3C2SC(C)(C)[C@@H]3C(=O)[O-])cc1.[Na+] (some centres not stated) |  |  |  |  |  | 0.31 | > 10 | 0 | 1 | 1 |  |
| 0.5 | Cc1ccc(/C=C/NC(=O)NC2C(=O)N3C2SC(C)(C)[C@@H]3C(=O)[O-])cc1.[Na+] (some centres not stated) |  |  |  |  |  | 0.31 | > 10 | 0 | 2 | 2 |  |
| -0.01 | CC1(C)SC2C(NC(=O)Nc3ccc(Cl)cc3)C(=O)N2[C@H]1C(=O)[O-].[Na+] (some centres not stated) |  |  |  |  |  |  |  | 102 | 2 | 112 |  |
| -0.62 | CC1(C)SC2C(NC(=O)NC3CCCCC3)C(=O)N2[C@H]1C(=O)[O-].[Na+] (some centres not stated) |  |  |  |  |  |  |  | 99 | 2 | 0 |  |
| 0.69 | CC1(C)SC2C(NC(=O)N/C=C/c3cccc(Br)c3)C(=O)N2[C@H]1C(=O)[O-].[Na+] (some centres not stated) |  |  |  |  |  |  |  | 142 | 3 | 0 |  |
| -0.75 | CC1(C)SC2C(NC(=O)Nc3ccccc3)C(=O)N2[C@H]1C(=O)[O-].[Na+] (some centres not stated) |  |  |  |  |  |  |  | 96 | 3 | 110 |  |
| 0.3 | C/C(=C\NC(=O)NC1C(=O)N2C1SC(C)(C)[C@@H]2C(=O)[O-])c1ccccc1.[Na+] (some centres not stated) |  |  |  |  |  |  |  | 87 | 0 | 5 |  |
| -0.29 | CC1(C)SC2C(NC(=O)NC3CC3c3ccccc3)C(=O)N2[C@H]1C(=O)[O-].[Na+] (some centres not stated) |  |  |  |  |  |  |  | 104 | 8 | 4 |  |
| 0.66 | CC1(C)SC2C(NC(=O)N/C=C/c3cccc4ccccc34)C(=O)N2[C@H]1C(=O)[O-].[Na+] (some centres not stated) |  |  |  |  |  |  |  | 111 | 3 | 0 |  |
| 1.44 | CC1(C)SC2C(NC(=O)N/C=C/c3ccc(Cl)c(Cl)c3)C(=O)N2[C@H]1C(=O)[O-].[Na+] (some centres not stated) |  |  |  |  |  |  |  | 107 | 1 | 106 |  |
| -0.2 | CC1(C)SC2C(NC(=O)N/C=C/c3cccs3)C(=O)N2[C@H]1C(=O)[O-].[Na+] (some centres not stated) |  |  |  |  |  |  |  | 102 | 0 | 52 |  |
| -0.26 | CC1(C)SC2C(NC(=O)N/C=C/c3ccco3)C(=O)N2[C@H]1C(=O)[O-].[Na+] (some centres not stated) |  |  |  |  |  |  |  | 101 | 3 | 89 |  |
